Consider 1 molecule from ChEMBL document CHEMBL4819017 (Eur J Med Chem, 2021).

Some results are limits rather than exact numbers.

Data set [1] is described as follows: Half life in BALB/c mouse at 10 mg/kg, po measured for 8 hrs. Format: ADME, organism-based. Particulars: in vivo. The method in brief: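 BALB/c mice dosed I.V. or P.O. at the stated dose; plasma levels followed for 8 h. Parameters from noncompartmental analysis: AUC (h.ng/ml), T1/2 (h), Cl (L/h/Kg), Vd (L/Kg), Cmax (ng/ml), Tmax (h).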
Data set [2] concerns SK-OV-3. The data set can be described thus: Growth inhibition of human SK-OV-3 cells harboring mutated p110alpha measured after 72 hrs by Cell titre Glo-luminiscence cell viability assay. The data set is classed as functional. The method in brief: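 Cells harvested just before confluency and seeded at 4,000 cells/well, then left 24 h before dosing. Serial dilutions from 10 mM DMSO stocks, final DMSO ≤0.5%, each concentration in duplicate.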

In data set [3] the target is Cytochrome P450 2C19 (Homo sapiens, UniProt P33261). The data set can be described thus: Inhibition of CYP2C19 (unknown origin) using LuciferinH-EG as substrate at 10 uM preincubated with enzyme and substrate for 5 mins followed by addition of NADPH regeneration system and measured after 60 mins by luminescence method. The data set is classed as ADME. The method in brief: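 P450-Glo luminescence assays with these substrates: Luciferin-ME (CYP1A2), Luciferin-PPXE (CYP3A4), Luciferin-H (CYP2C9), LuciferinH-EG (CYP2C19), Luciferin-ME-EG (CYP2D6). Compounds run in 1/3 serial dilutions from 10 µM in 0.5% DMSO with enzyme and substrate. After 5 min preincubation, NADPH regeneration reagent added; 60 min at 37 °C, then detection reagent for 30 min. Background subtracted.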
Chain of Cytochrome P450 2C19 (P33261 whole entry): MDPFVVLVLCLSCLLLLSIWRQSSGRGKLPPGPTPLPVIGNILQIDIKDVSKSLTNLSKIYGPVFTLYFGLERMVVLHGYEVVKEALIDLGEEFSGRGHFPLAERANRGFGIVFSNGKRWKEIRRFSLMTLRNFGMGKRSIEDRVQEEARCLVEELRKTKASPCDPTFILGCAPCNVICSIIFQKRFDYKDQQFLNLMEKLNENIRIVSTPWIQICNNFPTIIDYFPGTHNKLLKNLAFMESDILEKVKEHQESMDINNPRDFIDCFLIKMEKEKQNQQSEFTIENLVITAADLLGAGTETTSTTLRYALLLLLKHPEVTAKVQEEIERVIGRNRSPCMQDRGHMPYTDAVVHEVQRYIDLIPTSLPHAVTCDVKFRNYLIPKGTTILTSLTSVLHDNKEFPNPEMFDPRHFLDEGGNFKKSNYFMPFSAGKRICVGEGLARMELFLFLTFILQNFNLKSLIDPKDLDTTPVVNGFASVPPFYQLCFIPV

The half-life is how long it takes for the measured level to halve. The term GI50 denotes the concentration at which growth is held to half of that of the control. Read a low GI50 as greater sensitivity of the cells. As a reminder, the IC50 is the point on the concentration scale where inhibition reaches its midpoint. Read a high IC50 as weaker potency in that assay. `COc1ncc2cc1NS(=O)(=O)c1cccc(c1)C(=O)NCc1cncc(c1)-c1cnc3ccc-2cn13` gave a half-life in data set [1] of 5.22 h. This molecule also had a GI50 in data set [2] of 0.0189 µM. The molecule also yielded an IC50 in data set [3] above 30 µM.
